According to paper PMC8721254 (Journal of Advanced Research, 2021):

How the values were obtained:
[1] = Chemical stability in saline phosphate buffer; assay type: physicochemical; conditions: phosphate buffered saline (PBS), pH 7.4
How it was run: (§1)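 Test compound was taken from a 10 mM DMSO stock and diluted into PBS pH 7.4 or pepsin-free SGF pH 1.2 (0.5% DMSO final), in triplicate. Samples were incubated at 37 ± 0.5 °C for 24 h with sampling at intervals. Parent compound, glucocorticoid, H2S-donor moiety and succinate metabolite were quantified by C18 RP-HPLC (CH3CN/water 0.1% TFA gradient; UV 234/250/300 nm) against calibration standards. Results are % remaining, mean ± SD, n = 3.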

[2] = Enzymatic stability in human serum; assay type: in vitro ADME
How it was run: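 Sterile-filtered human serum was spiked with test compound from a 10 mM DMSO stock (1% DMSO), in triplicate, at 37 °C. Aliquots taken at intervals up to 24 h were deproteinized with an equal volume of CH3CN containing 0.1% TFA. Samples were vortexed, sonicated 3 min, centrifuged 5 min at 2500 g, filtered, and analysed by C18 RP-HPLC against calibration standards. Half-life is reported as mean ± SD, n = 3.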

[3] = Chemical stability in simulated gastric fluid; assay type: physicochemical; conditions: simulated gastric fluid (SGF) without pepsin, pH 1.2
How it was run: as §1

[4] = tested on: BSMCs; assay: Intracellular H2S release; assay type: cell-based; conditions: WSP-1-preloaded BSMCs, 40 min
How it was run: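 Bronchial smooth muscle cells were grown at 37 °C in 5% CO2 with 1% pen/strep and seeded at 30 × 10^3 cells/well. Cells were loaded with the H2S-sensitive dye WSP-1, then exposed to test compound, vehicle, or diallyl disulfide as reference donor. Fluorescence was recorded spectrofluorometrically for 40 min and expressed as fluorescence index, mean ± SEM.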

[5] = tested on: RBL-2H3 cells; assay: β-hexosaminidase; assay type: cell-based, rat; conditions: DNP-HSA-induced degranulation of RBL-2H3
How it was run: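 Rat basophilic leukaemia RBL-2H3 cells were seeded at 72 × 10^3 cells/well and sensitized overnight with anti-DNP-HSA IgE, then moved to DMEM containing 1 mg/mL BSA. Test compound, vehicle (0.1% DMSO) or cromolyn was preincubated 5 min at 37 °C, and degranulation was triggered with DNP (10 ng/mL). After 1 h, supernatant β-hexosaminidase was read at 405 nm with p-nitrophenyl-N-acetyl-β-D-glucosaminide substrate. Values are relative to DNP-HSA as 100%, analysed by one-way ANOVA/Bonferroni.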

[6] = tested on: OVA-induced allergic lung inflammation; assay: OVA-induced allergic lung inflammation and remodeling; assay type: in vivo, Balb/c mice; conditions: mice, oral, equimolar doses equivalent to 5.5 mg/kg prednisone (compound 7 9.1 mg/kg); for number of peribronchiolar eosinophils / number of peribronchiolar mast cells: vs allergic mice; for peribronchiolar collagen density / peribronchiolar smooth muscle (α-actin): vs vehicle-treated allergic mice
How it was run: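 Male Balb/c mice, 4–5 weeks old (n = 5/group), sensitized with subcutaneous OVA on alum on days 1 and 11 plus intranasal OVA on day 11. Intranasal OVA challenges followed on two consecutive days weekly for six weeks; controls got saline. Oral dosing in 0.5% carboxymethyl cellulose (1 mL/kg) was given 30 min before each challenge, then daily for 4 weeks until euthanasia. Formalin-fixed lungs were scored for α-actin (immunohistochemistry) and collagen (Masson's trichrome); one-way ANOVA with Tukey test.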

[7] = tested on: BSMCs; assay: Membrane hyperpolarizing effects on BSMCs; assay type: cell-based; conditions: reference NS1619 10 µM

Structure (SMILES)	remaining at 24 h, 50 µM [1] [%]	half-life at 100 µM [2] [min]	remaining at 24 h, 50 µM [3] [%]	Intracellular H2S release, fluorescence index (FI) ([4]; 100 and 300 µM)	Intracellular H2S release, fluorescence index (FI) ([4]; 100 µM, vs vehicle)	inhibition of mast cell degranulation (β-hexosaminidase release) ([5]; 100 and 300 µM)	number of peribronchiolar eosinophils [6]	number of peribronchiolar mast cells [6]	peribronchiolar collagen density [6]	peribronchiolar smooth muscle (α-actin) [6]	hyperpolarizing effect compared to NS1619 10 µM ([7]; 100 µM)	hyperpolarizing effect compared to NS1619 10 µM ([7]; 300 µM)	inhibition of mast cell degranulation (β-hexosaminidase release) ([5]; 300 µM)	Intracellular H2S release, fluorescence index (FI) ([4]; 300 µM)
C[C@@H]1C[C@H]2[C@@H]3CCC4=CC(=O)C=C[C@]4(C)[C@@]3(F)[C@@H](O)C[C@]2(C)[C@@]1(O)C(=O)COC(=O)CCC(=O)Oc1ccc(-c2cc(=S)ss2)cc1 [Compound 6, 2-((8S,9R,10S,11S,13S,14S,16R,17R)-9-fluoro-11,17-dihydroxy-10,13,16-trimethyl-3-oxo-6,7,8,9,10,11,12,13,14,15,16,17-dodecahydro-3H-cyclopenta[a]phenanthren-17-yl)-2-oxoethyl (4-(3-thioxo-3H-1,2-dithiol-5-yl)phenyl) succinate]	99 ± 2	10 ± 1	99 ± 1	did not cause any significant increase in fluorescence										
C=CCSSCC=C [DADS, diallyl disulfide, reference compound]					significant FI increase									
NC(=S)c1ccc(O)cc1 [TBZ, 4-hydroxy-thiobenzamide, reference compound]					slight increase of FI						38%	43%	significant inhibition of RBL-2H3 degranulation	massive increase in FI
C[C@]12C=CC(=O)C=C1CC[C@@H]1[C@@H]2C(=O)C[C@@]2(C)[C@H]1CC[C@]2(O)C(=O)CO [Compound 2, prednisone, reference compound]						totally inactive	significantly reduced	significantly reduced	efficient in reducing	efficient in reducing				

Further lines, with some results ahead:

remaining at 24 h, 50 µM [1] [%]	half-life at 100 µM [2] [min]	remaining at 24 h, 50 µM [3] [%]	Structure (SMILES)	Intracellular H2S release, fluorescence index (FI) ([4]; 100 and 300 µM)	Intracellular H2S release, fluorescence index (FI) ([4]; 100 µM, vs vehicle)	inhibition of mast cell degranulation (β-hexosaminidase release) ([5]; 100 and 300 µM)	number of peribronchiolar eosinophils [6]	number of peribronchiolar mast cells [6]	peribronchiolar collagen density [6]	peribronchiolar smooth muscle (α-actin) [6]	hyperpolarizing effect compared to NS1619 10 µM ([7]; 100 µM)	hyperpolarizing effect compared to NS1619 10 µM ([7]; 300 µM)	inhibition of mast cell degranulation (β-hexosaminidase release) ([5]; 300 µM)	Intracellular H2S release, fluorescence index (FI) ([4]; 300 µM)
99 ± 2	9 ± 2	99 ± 1	C[C@]12C=CC(=O)C=C1CC[C@@H]1[C@@H]2C(=O)C[C@@]2(C)[C@H]1CC[C@]2(O)C(=O)COC(=O)CCC(=O)Oc1ccc(-c2cc(=S)ss2)cc1 [Compound 8, 2-((8S,9S,10R,13S,14S,17R)-17-hydroxy-10,13-dimethyl-3,11-dioxo-6,7,8,9,10,11,12,13,14,15,16,17-dodecahydro-3H-cyclopenta[a]phenanthren-17-yl)-2-oxoethyl (4-(3-thioxo-3H-1,2-dithiol-5-yl)phenyl) succinate]	did not cause any significant increase in fluorescence										
97 ± 1	15 ± 2	99 ± 1	C[C@]12C=CC(=O)C=C1CC[C@@H]1[C@@H]2C(=O)C[C@@]2(C)[C@H]1CC[C@]2(O)C(=O)COC(=O)CCC(=O)Oc1ccc(C(N)=S)cc1 [Compound 7, 4-carbamothioylphenyl (2-((8S,9S,10R,13S,14S,17R)-17-hydroxy-10,13-dimethyl-3,11-dioxo-6,7,8,9,10,11,12,13,14,15,16,17-dodecahydro-3H-cyclopenta[a]phenanthren-17-yl)-2-oxoethyl) succinate]	significant increase in the intracellular level of H2S		significant inhibitory effect on mast cell degranulation	significantly reduced	significantly reduced	significantly more efficient than the parent prednisone	significantly more efficient than the parent prednisone	about 240%	about 309%		
